From ChEMBL document CHEMBL1141282, “Isariotins A-D, alkaloids from the insect pathogenic fungus Isaria tenuipes BCC 7831” (J Nat Prod, 2007)
In brackets after ≈: the same amount, converted by molar mass. Activity calls are given as the source filed them. The rule behind the calls is not given here.

Experiments:
NCI-H187 = assay: Cytotoxicity against human NCI-H-187 cells up to 20 ug/mL; format: functional, cell-based
Vero = assay: Cytotoxicity against African green monkey Vero cells up to 50 ug/mL; format: cell-based; details: chlorocebus sabaeus
KB = assay: Cytotoxicity against human KB cells up to 20 ug/mL; format: functional, cell-based
Pyricularia grisea = assay: Antifungal activity against Magnaporthe grisea up to 50 ug/mL; format: functional, organism-based
Candida albicans = assay: Antifungal activity against Candida albicans up to 50 ug/mL; format: functional, organism-based
BC = assay: Cytotoxicity against human BC cells up to 20 ug/mL; format: functional, cell-based
[1] = system: Mycobacterium tuberculosis; assay: Antitubercular activity against Mycobacterium tuberculosis H37Ra; format: functional
Summary of the method: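 Whole-cell test against the H37Ra strain, with the minimum inhibitory concentration (MIC) read out in µg/mL.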

Plasmodium falciparum = assay: Antiplasmodial activity against Plasmodium falciparum K1 to 20 ug/mL; format: functional, organism-based

Structure (SMILES) | Activity (NCI-H187) | Activity (Vero) | Activity (KB) | Activity (Pyricularia grisea) | Activity (Candida albicans) | Activity (BC) | MIC [1] [µM] | Activity (Plasmodium falciparum)
O=C(/C=C/CCCCCCCCCO)N[C@H]1C[C@@]2(O)C(=O)[C@H]([C@H](O)[C@@H]3O[C@@H]32)[C@H]1O [ISARIOTIN A] | inactive | Not Active | inactive | inactive | inactive | inactive | 486 (≈ 200 µg/mL) | inactive
O=C(O)CCCCCCCC/C=C/C(=O)N[C@H]1C[C@@]2(O)C(=O)[C@H]([C@H](O)[C@@H]3O[C@@H]32)[C@H]1O [ISARIOTIN B] | inactive | Not Active | inactive | inactive | inactive | inactive |  | inactive
CCCCCC(=O)CCC/C=C/C(=O)N[C@H]1C[C@@]2(O)C(=O)[C@H]([C@H](O)[C@@H]3O[C@@H]32)[C@H]1O [ISARIOTIN C] | inactive | Not Active | inactive | inactive | inactive | inactive | 488 (≈ 200 µg/mL) | inactive
CCCCCCC/C=C/C(=O)N[C@H]1C[C@@]2(O)C(=O)[C@H]([C@H](O)[C@@H]3O[C@@H]32)[C@H]1O [ISARIOTIN D] | inactive | Not Active | inactive | inactive | inactive | inactive | 544 (≈ 200 µg/mL) | inactive
